Experimental data as given in ChEMBL document CHEMBL1124947, “Cationic antiprotozoal drugs. Trypanocidal activity of 2-(4'-formylphenyl)imidazo[1,2-a]pyridinium guanylhydrazones and related derivatives of quaternary heteroaromatic compounds” (J Med Chem, 1990).

Columns and labels:
Mus musculus [1] = test: Trypanocidal Activity at I.C.E. value 0.25 when administered perorally.; assay type: functional
Mus musculus [2] = test: Trypanocidal Activity at I.C.E. value 0.44 when administered subcutaneously.; assay type: functional
Method in brief: (§1)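 Blood-stage T. rhodesiense infection came from a standard inoculum lethal to all untreated mice. Drug was given by subcutaneous injection to groups of five mice. Survival beyond 30 days counted as cure. […] Sub-curative doses scored 0, and data were normalized at each dose.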

Mus musculus [3] = test: Trypanocidal Activity at I.C.E. value 0.90 when administered subcutaneously.; assay type: functional
Mus musculus [4] = test: Trypanocidal Activity at I.C.E. value 0.44 when administered perorally.; assay type: functional
Mus musculus [5] = test: Trypanocidal Activity at I.C.E. value 0.64 when administered perorally.; assay type: functional
[6] = system: Trypanosoma brucei rhodesiense; test: In Vitro measurement of inhibition of thymidine uptake in cell culture of Trypanosoma rhodesiense.; assay type: functional; details: read-out: ID50 (the source's name)
Method in brief: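 Parasites harvested from infected rats and incubated 3 h across a drug concentration series, usually 0.1–100 µg/mL. Incorporation of radiolabeled thymidine measured. ID50 is the concentration (µg/mL) producing 50% inhibition.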

Mus musculus [7] = test: Trypanocidal Activity at I.C.E. value 0.39 when administered subcutaneously.; assay type: functional; method in brief: as §1
[8] = system: Trypanosoma brucei rhodesiense; test: In Vitro measurement of inhibition of Leucine uptake in cell culture of Trypanosoma rhodesiense.; assay type: functional; details: read-out: ID50 (the source's name)
Method in brief: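 Trypanosomes harvested from infected rats, cultured 3 h with several concentrations of drug, usually 0.1–100 µg/mL. Radiolabeled L-leucine uptake measured. ID50 is the concentration in µg/mL giving 50% inhibition of incorporation.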

Mus musculus [9] = test: Trypanocidal Activity at I.C.E. value 0.71 when administered subcutaneously.; assay type: functional
Method in brief: (§2)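 Mice, in groups of five per dose, were given a standard inoculum of blood-stage T. rhodesiense that is lethal to all untreated controls, then dosed subcutaneously. Usually 11 dose levels were used (2^n × 0.42 mg/kg).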

Mus musculus [10] = test: Trypanocidal Activity at I.C.E. value 0.32 when administered perorally.; assay type: functional
Mus musculus [11] = test: Trypanocidal Activity at I.C.E. value 0.24 when administered subcutaneously; assay type: functional; method in brief: as §1
Mus musculus [12] = test: Curative activity of the Compound after Subcutaneous administration at a dose of 6.6 mg/kg and I.C.E. value of 0.54 for 30 days; 5/5; assay type: functional
Mus musculus [13] = test: Trypanocidal Activity at I.C.E. value 0.48 when administered perorally.; assay type: functional
Mus musculus [14] = test: Fraction of mice that were cured after oral administration at a dose of 1.67 mg/kg and I.C.E. value of 0.84; assay type: functional
Mus musculus [15] = test: Fraction of mice that were cured after subcutaneous administration at a dose of 13 mg/kg and I.C.E. value of 0.54; assay type: functional
Mus musculus [16] = test: Fraction of mice that were cured after subcutaneous administration at a dose of 3.3 mg/kg and I.C.E. value of 0.54; assay type: functional
Mus musculus [17] = test: Curative activity of the Compound after Subcutaneous administration at a dose of 0.83 mg/kg and I.C.E. value of 0.54 for 30 days; 27/30; assay type: functional
Mus musculus [18] = test: Curative activity of the Compound after Subcutaneous administration at a dose of 1.67 mg/kg and I.C.E. value of 0.54 for 30 days; 10/10; assay type: functional
Mus musculus [19] = test: Curative activity of the Compound after oral administration at a dose of 212 mg/kg ( T-Toxic)and I.C.E. value of 0.49 for 30 days; 5/5; assay type: functional
Mus musculus [20] = test: Fraction of mice that were cured after subcutaneous administration at a dose of 26 mg/kg and I.C.E. value of 0.54; assay type: functional
Mus musculus [21] = test: Curative activity of the Compound after oral administration at a dose of 424 mg/kg ( T-Toxic)and I.C.E. value of 0.49 for 30 days; 10/10; assay type: functional
Mus musculus [22] = test: Curative activity of the Compound after Subcutaneous administration at a dose of 0.42 mg/kg and I.C.E. value of 0.54 for 30 days; 2/5; assay type: functional
Mus musculus [23] = test: Fraction of mice that were cured after oral administration at a dose of 0.42 mg/kg and I.C.E. value of 0.84; assay type: functional
Mus musculus [24] = test: Curative activity of the Compound after Subcutaneous administration at a dose of 26 mg/kg ( T-Toxic) and I.C.E. value of 0.54 for 30 days; 11/15; assay type: functional
Mus musculus [25] = test: Fraction of mice that were cured after subcutaneous administration at a dose of 212 mg/kg and I.C.E. value of 0.54; assay type: functional
Mus musculus [26] = test: Fraction of mice that were cured after subcutaneous administration at a dose of 0.83 mg/kg and I.C.E. value of 0.54; assay type: functional
Mus musculus [27] = test: Fraction of mice that were cured after oral administration at a dose of 3.3 mg/kg and I.C.E. value of 0.84; assay type: functional
Mus musculus [28] = test: Fraction of mice that were cured after oral administration at a dose of 106 mg/kg and I.C.E. value of 0.49
Mus musculus [29] = test: Fraction of mice that were cured after subcutaneous administration at a dose of 53 mg/kg and I.C.E. value of 0.54; assay type: functional
Mus musculus [30] = test: Fraction of mice that were cured after oral administration at a dose of 6.6 mg/kg and I.C.E. value of 0.84; assay type: functional
Mus musculus [31] = test: Fraction of mice that were cured after subcutaneous administration at a dose of 424 mg/kg and I.C.E. value of 0.54; assay type: functional
Mus musculus [32] = test: Fraction of mice that were cured after oral administration at a dose of 424 mg/kg and I.C.E. value of 0.84; assay type: functional
Mus musculus [33] = test: Trypanocidal Activity at I.C.E. value 0.54 when administered subcutaneously.; assay type: functional; method in brief: as §1
Mus musculus [34] = test: Curative activity of the Compound after oral administration at a dose of 26 mg/kg and I.C.E. value of 0.49 for 30 days; 10/10; assay type: functional
Mus musculus [35] = test: Fraction of mice that were cured after subcutaneous administration at a dose of 0.42 mg/kg and I.C.E. value of 0.54; assay type: functional
Mus musculus [36] = test: Fraction of mice that were cured after subcutaneous administration at a dose of 6.6 mg/kg and I.C.E. value of 0.54; assay type: functional
Mus musculus [37] = test: Curative activity of the Compound after Subcutaneous administration at a dose of 13 mg/kg and I.C.E. value of 0.54 for 30 days; 10/10; assay type: functional
Mus musculus [38] = test: Fraction of mice that were cured after subcutaneous administration at a dose of 1.67 mg/kg and I.C.E. value of 0.54; assay type: functional
Mus musculus [39] = test: Fraction of mice that were cured after oral administration at a dose of 53 mg/kg and I.C.E. value of 0.84; assay type: functional
Mus musculus [40] = test: Fraction of mice that were cured after subcutaneous administration at a dose of 106 mg/kg and I.C.E. value of 0.54; assay type: functional
Mus musculus [41] = test: Fraction of mice that were cured after oral administration at a dose of 0.83 mg/kg and I.C.E. value of 0.84; assay type: functional
Mus musculus [42] = test: Curative activity of the Compound after oral administration at a dose of 53 mg/kg ( T-Toxic) and I.C.E. value of 0.49 for 30 days; 5/5; assay type: functional
Mus musculus [43] = test: Fraction of mice that were cured after oral administration at a dose of 212 mg/kg and I.C.E. value of 0.84; assay type: functional
Mus musculus [44] = test: Fraction of mice that were cured after oral administration at a dose of 26 mg/kg and I.C.E. value of 0.84; assay type: functional
Mus musculus [45] = test: Curative activity of the Compound after oral administration at a dose of 13 mg/kg and I.C.E. value of 0.49 for 30 days; 2/5; assay type: functional
Mus musculus [46] = test: Fraction of mice that were cured after oral administration at a dose of 13 mg/kg and I.C.E. value of 0.84; assay type: functional
Mus musculus [47] = test: Curative activity of the Compound after Subcutaneous administration at a dose of 3.3 mg/kg and I.C.E. value of 0.54 for 30 days; 24/25; assay type: functional
Mus musculus [48] = test: Curative activity of the Compound after oral administration at a dose of 106 mg/kg ( T-Toxic)and I.C.E. value of 0.49 for 30 days; 5/5; assay type: functional
Mus musculus [49] = test: Trypanocidal Activity at I.C.E. value 0.53 when administered subcutaneously.; assay type: functional; method in brief: as §1
Mus musculus [50] = test: Trypanocidal Activity at I.C.E. value 0.31 when administered subcutaneously.; assay type: functional; method in brief: as §1
Mus musculus [51] = test: Trypanocidal Activity at I.C.E. value 0.16 when administered perorally.; assay type: functional
Mus musculus [52] = test: Trypanocidal Activity at I.C.E. value 0.77 when administered subcutaneously.; assay type: functional; method in brief: as §2

Br.CC/N=C(\NCC)N/N=C/c1ccc(OCc2cn3ccccc3[n+]2C)cc1.[Br-]
CD50 (Mus musculus [1]): 106 mg/kg | CD50 (Mus musculus [2]): 0.8 mg/kg

Br.Cc1cccc2n1cc(/C=C/c1ccc(/C=N/NC(=N)N3CCCC3)cc1)[n+]2C.[Br-]
CD50 (Mus musculus [3]): 0.4 mg/kg | CD50 (Mus musculus [4]): 53 mg/kg

Br.C[n+]1c(-c2ccc(/C=N/NC(=N)N3CCCC3)cc2)cn2ccccc21.[Br-]
CD50 (Mus musculus [5]): 6.6 mg/kg | IC50 [6]: 0.6 µg/mL | CD50 (Mus musculus [7]): 0.06 mg/kg | IC50 [8]: 0.6 µg/mL

Br.CCCCNC(=N)N/N=C/c1ccc(-c2cn3ccc(C)cc3[n+]2C)cc1.[Br-]
CD50 (Mus musculus [9]): 0.4 mg/kg | CD50 (Mus musculus [10]): 26 mg/kg

Br.C/N=C(/N/N=C/c1ccc(-c2cn3ccccc3[n+]2C)cc1)SC.[Br-]
CD50 (Mus musculus [11]): 26 mg/kg

C[n+]1c(-c2ccc(/C=N/NC(=N)N)cc2)cn2ccccc21.Cc1ccc(S(=O)(=O)O)cc1.Cc1ccc(S(=O)(=O)[O-])cc1
Survivors (Mus musculus [12]): 5 | CD50 (Mus musculus [13]): 26 mg/kg | Fraction cured (Mus musculus [14]): 0 | Fraction cured (Mus musculus [15]): 1 | Fraction cured (Mus musculus [16]): 0.96 | Survivors (Mus musculus [17]): 27 | Survivors (Mus musculus [18]): 10 | Survivors (Mus musculus [19]): 5 | Fraction cured (Mus musculus [20]): 0.73 | Survivors (Mus musculus [21]): 10 | Survivors (Mus musculus [22]): 2 | Fraction cured (Mus musculus [23]): 0 | Survivors (Mus musculus [24]): 11 | Fraction cured (Mus musculus [25]): 0 | Fraction cured (Mus musculus [26]): 0.9 | Fraction cured (Mus musculus [27]): 0 | Fraction cured (Mus musculus [28]): 1 | Fraction cured (Mus musculus [29]): 0 | Fraction cured (Mus musculus [30]): 0 | Fraction cured (Mus musculus [31]): 0 | Fraction cured (Mus musculus [32]): 1 | CD50 (Mus musculus [33]): 0.8 mg/kg | Survivors (Mus musculus [34]): 10 | Fraction cured (Mus musculus [35]): 0.4 | Fraction cured (Mus musculus [36]): 1 | Survivors (Mus musculus [37]): 10 | Fraction cured (Mus musculus [38]): 1 | Fraction cured (Mus musculus [39]): 1 | Fraction cured (Mus musculus [40]): 0 | Fraction cured (Mus musculus [41]): 0 | Survivors (Mus musculus [42]): 5 | Fraction cured (Mus musculus [43]): 1 | Fraction cured (Mus musculus [44]): 1 | Survivors (Mus musculus [45]): 2 | Fraction cured (Mus musculus [46]): 0.4 | Survivors (Mus musculus [47]): 24 | Survivors (Mus musculus [48]): 5

Br.Cc1ccn2cc(-c3ccc(/C=N/NC(=N)N4CCOCC4)cc3)[n+](C)c2c1.[Br-]
CD50 (Mus musculus [49]): 0.4 mg/kg

Br.C[n+]1ccccc1COc1ccc(/C=N/NC2=NCCCN2)cc1.[Br-]
CD50 (Mus musculus [50]): 6.6 mg/kg | CD50 (Mus musculus [51]): 212 mg/kg

Br.Cc1ccc2n(c1)cc(/C=C/c1ccc(/C=N/NC(=N)N3CCCC3)cc1)[n+]2C.[Br-]
CD50 (Mus musculus [52]): 0.4 mg/kg
